In ChEMBL document CHEMBL3526053, “Species-dependent uptake of glycylsarcosine but not oseltamivir in Pichia pastoris expressing the rat, mouse, and human intestinal peptide transporter PEPT1” (Drug Metab Dispos, 2012):

Tests used:
Assay type in all cases: ADME
[1] = target: T1, Solute carrier family 15 member 1 (Mus musculus, UniProt Q9JIP7); assay: Drug uptake in Pichia pastoris GS115 expressing mouse recombinant PEPT1 at 5 uM after 30s by dual-channel liquid scintillation counting analysis in presence of cephapirin relative to control; conditions: 0.5 min
T1 sequence (Q9JIP7 whole entry): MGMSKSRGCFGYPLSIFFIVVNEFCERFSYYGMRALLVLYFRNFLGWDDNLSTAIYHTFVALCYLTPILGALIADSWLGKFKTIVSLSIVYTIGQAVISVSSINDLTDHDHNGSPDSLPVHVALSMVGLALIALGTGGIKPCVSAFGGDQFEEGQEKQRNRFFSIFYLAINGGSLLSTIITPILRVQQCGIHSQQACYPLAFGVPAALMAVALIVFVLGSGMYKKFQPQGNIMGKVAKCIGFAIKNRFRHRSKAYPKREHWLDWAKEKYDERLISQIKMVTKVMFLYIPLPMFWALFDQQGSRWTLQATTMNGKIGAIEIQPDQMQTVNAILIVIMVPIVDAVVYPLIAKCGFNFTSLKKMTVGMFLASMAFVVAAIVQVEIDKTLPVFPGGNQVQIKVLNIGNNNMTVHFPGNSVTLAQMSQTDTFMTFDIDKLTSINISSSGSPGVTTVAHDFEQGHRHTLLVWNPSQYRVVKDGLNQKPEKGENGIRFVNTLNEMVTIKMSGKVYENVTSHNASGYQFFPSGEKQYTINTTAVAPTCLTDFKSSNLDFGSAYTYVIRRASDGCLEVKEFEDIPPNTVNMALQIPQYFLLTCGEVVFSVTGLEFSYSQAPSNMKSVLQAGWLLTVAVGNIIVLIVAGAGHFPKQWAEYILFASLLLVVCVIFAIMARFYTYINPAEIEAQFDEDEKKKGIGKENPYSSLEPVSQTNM
Summary of the method: (§1)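 [3H]GlySar 5.0 µM final, 30-s uptake at 24°C in 100 mM potassium phosphate pH 6.5, with or without a potential inhibitor at 10 mM. Cells are methanol-induced transformants. Values are vector-subtracted and expressed as percent of buffer control. Mean ± SE (n=3). ANOVA with Dunnett's test.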

[2] = target: T2, Solute carrier family 15 member 1 (Homo sapiens, UniProt P46059); assay: Drug uptake in Pichia pastoris GS115 expressing human recombinant PEPT1 at 5 uM after 30s by dual-channel liquid scintillation counting analysis in presence of TEA relative to control; conditions: 0.5 min; summary of the method: as §1
T2 sequence (P46059 whole entry): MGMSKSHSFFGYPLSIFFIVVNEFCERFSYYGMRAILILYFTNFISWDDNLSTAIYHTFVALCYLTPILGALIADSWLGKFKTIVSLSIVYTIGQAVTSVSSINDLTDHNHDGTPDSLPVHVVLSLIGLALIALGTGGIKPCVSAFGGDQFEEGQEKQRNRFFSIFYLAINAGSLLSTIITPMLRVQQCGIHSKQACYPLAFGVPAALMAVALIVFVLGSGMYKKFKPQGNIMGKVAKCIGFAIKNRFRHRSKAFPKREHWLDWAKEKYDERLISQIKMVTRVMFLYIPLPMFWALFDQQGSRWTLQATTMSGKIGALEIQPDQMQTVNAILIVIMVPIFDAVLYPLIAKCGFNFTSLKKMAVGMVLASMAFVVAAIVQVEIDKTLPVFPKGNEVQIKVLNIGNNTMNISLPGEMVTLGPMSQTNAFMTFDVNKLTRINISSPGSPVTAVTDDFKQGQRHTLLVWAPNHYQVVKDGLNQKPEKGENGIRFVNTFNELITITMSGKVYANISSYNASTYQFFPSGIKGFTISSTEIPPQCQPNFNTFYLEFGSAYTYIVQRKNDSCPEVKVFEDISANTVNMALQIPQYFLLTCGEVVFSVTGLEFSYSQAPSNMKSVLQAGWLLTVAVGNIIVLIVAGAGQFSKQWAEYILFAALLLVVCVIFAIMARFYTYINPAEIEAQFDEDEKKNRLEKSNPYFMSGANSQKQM

[3] = target: T1, Solute carrier family 15 member 1; assay: Drug uptake in Pichia pastoris GS115 expressing mouse recombinant PEPT1 at 5 uM after 30s by dual-channel liquid scintillation counting analysis in presence of elacridar relative to control; conditions: 0.5 min; summary of the method: as §1
PEPT1 = target: T3, PEPT1 (Homo sapiens, UniProt P46059); assay: Drug uptake in Pichia pastoris GS115 expressing human recombinant PEPT1 at 5 uM after 30s by dual-channel liquid scintillation counting analysis relative to vector control; conditions: read-out: FC
T3 sequence (P46059 whole entry): T2 sequence (P46059 whole entry)
Summary of the method: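 5.0 µM radiolabelled substrate uptake for 30 s at 24°C in pH 6.5 phosphate buffer by induced transformants. Radioactivity is counted by liquid scintillation and normalised to OD600. Results are compared with pPIC3.5K vector-alone cells. Mean ± SE (n=6).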

[4] = target: T2, Solute carrier family 15 member 1; assay: Activity at human recombinant PEPT1 expressed in Pichia pastoris GS115 assessed as non-saturable rate constant after 30s by dual-channel liquid scintillation counting analysis
Summary of the method: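 [3H]GlySar concentration series 0.005-10 mM, 30-s uptake at 24°C in 100 mM potassium phosphate pH 6.5. Cells come from His+Mut+ GS115 transformants induced 20-24 h in methanol medium. Uptake is normalised to OD600. Data are fitted to Michaelis-Menten plus a first-order nonsaturable term (Kd), weighting unity. Parameters are mean ± SE (n=9).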

[5] = target: T2, Solute carrier family 15 member 1; assay: Drug uptake in Pichia pastoris GS115 expressing human recombinant PEPT1 at 5 uM after 30s by dual-channel liquid scintillation counting analysis in presence of cefadroxil relative to control; conditions: 0.5 min; summary of the method: as §1
[6] = target: T4, Solute carrier family 15 member 1 (Rattus norvegicus, UniProt P51574); assay: Drug uptake in Pichia pastoris GS115 expressing rat recombinant PEPT1 at 5 uM after 30s by dual-channel liquid scintillation counting analysis in presence of cefadroxil relative to control; conditions: in vivo, 0.5 min; summary of the method: as §1
T4 sequence (P51574 whole entry): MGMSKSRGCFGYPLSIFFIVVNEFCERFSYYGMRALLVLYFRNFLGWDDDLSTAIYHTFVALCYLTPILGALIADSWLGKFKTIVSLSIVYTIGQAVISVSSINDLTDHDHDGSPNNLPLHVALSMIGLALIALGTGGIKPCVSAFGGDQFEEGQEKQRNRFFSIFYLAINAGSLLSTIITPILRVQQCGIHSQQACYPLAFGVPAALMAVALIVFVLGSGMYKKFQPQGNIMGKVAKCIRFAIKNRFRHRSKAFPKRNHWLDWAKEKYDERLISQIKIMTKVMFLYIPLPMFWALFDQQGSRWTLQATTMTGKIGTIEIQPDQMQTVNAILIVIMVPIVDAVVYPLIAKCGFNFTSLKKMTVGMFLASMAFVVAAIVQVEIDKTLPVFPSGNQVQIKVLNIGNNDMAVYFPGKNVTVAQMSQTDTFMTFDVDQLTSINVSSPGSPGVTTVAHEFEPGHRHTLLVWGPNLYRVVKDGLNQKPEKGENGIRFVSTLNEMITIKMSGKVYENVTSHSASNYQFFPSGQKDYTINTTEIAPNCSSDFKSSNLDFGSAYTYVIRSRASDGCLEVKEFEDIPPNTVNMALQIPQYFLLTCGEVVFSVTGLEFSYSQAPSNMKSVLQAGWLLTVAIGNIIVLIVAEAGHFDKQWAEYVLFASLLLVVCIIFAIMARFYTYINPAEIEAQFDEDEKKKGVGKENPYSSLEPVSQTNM

[3H]C(C(=O)O)N(C)C(=O)CN (configuration not stated)
Drug uptake [1]: 83.7%
Drug uptake [2]: 113%
Drug uptake [3]: 89.3%
uptake ratio at 0.5 min, 5 µM (PEPT1): 23
Kd [4]: 2.21 uL/OD/min
Drug uptake [5]: 6.4%
Drug uptake [6]: 23.1%
